Results published in ChEMBL document CHEMBL4665734, “Optimization of globomycin analogs as novel gram-negative antibiotics” (Bioorg Med Chem Lett, 2020).
≈ marks a conversion by molar mass, not a printed value.

What was measured:
[1] = Growth inhibition of Staphylococcus aureus USA300
Escherichia coli = experiment: Inhibition of LspA in Escherichia coli CFT073imp4213 harboring outer membrane-permeable mutant assessed as inhibition of bacterial growth
Procedure, shortened: (§1)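 Read-out is the minimum inhibitory concentration, reported in µM.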

Escherichia coli CFT073 = experiment: Inhibition of LspA in wild type Escherichia coli CFT073 assessed as inhibition of bacterial growth; procedure, shortened: as §1
[2] = Lipophilicity, logD of the compound at pH 7.4; details: buffer, pH 7.4, logD

| Structure (SMILES) | MIC [1] [µM] | MIC (Escherichia coli) [µM] | MIC (Escherichia coli CFT073) [µM] | logD [2] |
| --- | --- | --- | --- | --- |
| CCCCCCCCCC[C@H]1OC(=O)CNC(=O)[C@H]([C@H](C)O)NC(=O)[C@H](CO)NC(=O)[C@H]([C@H](C)CC)NC(=O)[C@H](CC(C)C)N(C)C(=O)[C@@H]1C | 25 (≈ 17.8 µg/mL) | 0.016 (≈ 0.0114 µg/mL) | 5.4 (≈ 3.84 µg/mL) | – |
| CCCCCC[C@H]1OC(=O)CNC(=O)[C@H]([C@H](C)O)NC(=O)[C@H](CN)NC(=O)[C@H](C2CCCCC2)NC(=O)[C@H](CC)N(C)C(=O)[C@@H]1C | > 100 | 0.14 (≈ 0.0914 µg/mL) | 8.8 (≈ 5.74 µg/mL) | – |
| CCCCCC[C@H]1OC(=O)CNC(=O)[C@H]([C@H](C)O)NC(=O)[C@H](CN)NC(=O)[C@H]([C@@H](C)O)NC(=O)[C@H](CC(C)C)N(C)C(=O)[C@@H]1C | > 100 | 50 (≈ 32.1 µg/mL) | > 100 | – |
| CCCCCC[C@H]1OC[C@@H](C)NC(=O)[C@H](CN(C)CCCN)NC(=O)[C@H](CN)NC(=O)[C@H](C2CCCCCC2)NC(=O)[C@H](CCC)N(C)C(=O)[C@@H]1C | 100 (≈ 73.7 µg/mL) | 0.39 (≈ 0.287 µg/mL) | 8.8 (≈ 6.49 µg/mL) | 1.8 |
| CCCCCC[C@H]1OC(=O)CNC(=O)[C@H]([C@H](C)O)NC(=O)[C@H](CN)NC(=O)[C@H]([C@@H](C)OC)NC(=O)[C@H](CC(C)C)N(C)C(=O)[C@@H]1C | > 100 | 7.7 (≈ 5.06 µg/mL) | > 100 | – |
| CCCCCC[C@H]1OC(=O)CNC(=O)[C@H]([C@H](C)O)NC(=O)[C@H](CN)NC(=O)[C@H](CCC(N)=O)NC(=O)[C@H](CC(C)C)N(C)C(=O)[C@@H]1C | > 100 | > 100 | > 100 | – |
| COC(C)(C)CCCCCC[C@H]1OC(=O)CNC(=O)[C@H]([C@H](C)O)NC(=O)[C@H](CN)NC(=O)[C@H](C2CCCCC2)NC(=O)[C@H](CC(C)C)N(C)C(=O)[C@@H]1C | > 100 | 0.048 (≈ 0.0361 µg/mL) | 2.2 (≈ 1.66 µg/mL) | 2.8 |
| CCCCCC[C@H]1OC(=O)CNC(=O)[C@H]([C@H](C)O)NC(=O)[C@H](CN)NC(=O)[C@H](Cc2ccccc2)NC(=O)[C@H](CC(C)C)N(C)C(=O)[C@@H]1C | > 100 | 0.8 (≈ 0.551 µg/mL) | 50 (≈ 34.4 µg/mL) | – |
| CCCCCC[C@H]1OC(=O)CNC(=O)[C@H]([C@H](C)O)NC(=O)[C@H](CN)NC(=O)[C@H](C2CCCCCC2)NC(=O)[C@H](CC(C)C)N(C)C(=O)[C@@H]1C | 50 (≈ 34.7 µg/mL) | 0.014 (≈ 0.00973 µg/mL) | 1.1 (≈ 0.764 µg/mL) | 3.4 |
| CCCCCC[C@H]1OC[C@@H](C)NC(=O)[C@H](CNCCCN)NC(=O)[C@H](CN)NC(=O)[C@H](C2CCCCCC2)NC(=O)[C@H](CCC)N(C)C(=O)[C@@H]1C | 50 (≈ 36.2 µg/mL) | 0.28 (≈ 0.202 µg/mL) | 3.1 (≈ 2.24 µg/mL) | 1.1 |
| CCC[C@H]1C(=O)N[C@@H](C2CCCCCC2)C(=O)N[C@@H](CN)C(=O)N[C@@H]([C@H](C)O)C(=O)NCC(=O)O[C@H](C[C@@H]2CC[C@@H]3CC[C@H]2C3)[C@@H](C)C(=O)N1C | 25 (≈ 18 µg/mL) | 0.009 (≈ 0.00647 µg/mL) | 0.4 (≈ 0.288 µg/mL) | 3.1 |
| CCCCCCCCCC[C@H]1OC(=O)CNC(=O)[C@H]([C@H](C)O)NC(=O)[C@H](CNC(=N)N)NC(=O)[C@H]([C@@H](C)CC)NC(=O)[C@H](CC(C)C)N(C)C(=O)[C@@H]1C | 13 (≈ 9.79 µg/mL) | 1.6 (≈ 1.2 µg/mL) | 50 (≈ 37.6 µg/mL) | – |
| CC[C@@H](C)[C@@H]1NC(=O)[C@H](CC(C)C)N(C)C(=O)[C@H](C)[C@@H](CCCCC(C)(C)C)OC(=O)CNC(=O)[C@H]([C@H](C)O)NC(=O)[C@H](CN)NC1=O | 100 (≈ 68.3 µg/mL) | 0.035 (≈ 0.0239 µg/mL) | 3.1 (≈ 2.12 µg/mL) | 3 |
| CCCCCC[C@H]1OC(=O)CNC(=O)[C@H]([C@H](C)O)NC(=O)[C@H](CN)NC(=O)[C@H](C2CCCCC2)NC(=O)[C@H](CCC)N(C)C(=O)[C@@H]1C | > 100 | 0.049 (≈ 0.0327 µg/mL) | 3.5 (≈ 2.33 µg/mL) | – |
| CCCCCCCCCC[C@H]1OC(=O)CNC(=O)[C@H]([C@H](C)O)NC(=O)[C@H](CCN)NC(=O)[C@H]([C@@H](C)CC)NC(=O)[C@H](CC(C)C)N(C)C(=O)[C@@H]1C | 13 (≈ 9.42 µg/mL) | 0.39 (≈ 0.283 µg/mL) | 25 (≈ 18.1 µg/mL) | – |
| CCCCCC[C@H]1OC(=O)CNC(=O)[C@H]([C@H](C)O)NC(=O)[C@H](CN)NC(=O)[C@H](CC(C)C)NC(=O)[C@H](CC(C)C)N(C)C(=O)[C@@H]1C | > 100 | 0.4 (≈ 0.262 µg/mL) | 25 (≈ 16.4 µg/mL) | – |
| CCCC(C)(C)CC[C@H]1OC(=O)CNC(=O)[C@H]([C@H](C)O)NC(=O)[C@H](CN)NC(=O)[C@H]([C@H](C)CC)NC(=O)[C@H](CC(C)C)N(C)C(=O)[C@@H]1C | 100 (≈ 68.3 µg/mL) | 0.034 (≈ 0.0232 µg/mL) | 3.1 (≈ 2.12 µg/mL) | 3.2 |
| CCCCCC[C@H]1OC(=O)CNC(=O)[C@H]([C@H](C)O)NC(=O)[C@H](CN)NC(=O)[C@H]([C@H](C)CC)NC(=O)[C@H](CC(C)C)N(C)C(=O)[C@@H]1C | > 100 | 0.053 (≈ 0.0347 µg/mL) | 8.6 (≈ 5.63 µg/mL) | – |
